TAAR1 antagonist = human TAAR1 antagonism; 360,000 compounds, 1.5% hits; AID 624466; CHO RD-HGA16 TAAR1, Fluo-8 calcium fluorescence, antagonist; inhibition, % at 3 µM;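 active = inhibition above a per-plate cutoff, the mean inhibition of test compounds on that plate plus 3 SD, cut at about 49% in these data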;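 also: 0% = DMSO plus EC80 beta-PEA response and 100% = DMSO alone without agonist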
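Test system – hTAAR1-expressing CHO RD-HGA16 cells, Gα16-coupled · Also added – β-PEA at EC80 concentration, post-compound challenge · Compound – 3 µM, single point · Incubation – dye loading 75 min at 37 °C, then 30 min room temperature · Measured by – Fluo-8 intracellular calcium dye fluorescence, real-time kinetic reads · Benchmarks – vehicle and agonist controls · Replicates – singlicate, one well per test compound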
GPR7 antagonist = human neuropeptides B/W receptor 1 antagonism. P48145. GPR7-expressing cells, fluorescence antagonist assay. inhibition, % at 4.4 µM. 290,000 compounds, 1.1% hits; in the data active = inhibition above about 16%, passing the limit was not always enough;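 also: cells stimulated with the agonist NPW; 0% = agonist with vehicle and 100% = vehicle without agonist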
Target sequence (P48145 whole entry, looked up): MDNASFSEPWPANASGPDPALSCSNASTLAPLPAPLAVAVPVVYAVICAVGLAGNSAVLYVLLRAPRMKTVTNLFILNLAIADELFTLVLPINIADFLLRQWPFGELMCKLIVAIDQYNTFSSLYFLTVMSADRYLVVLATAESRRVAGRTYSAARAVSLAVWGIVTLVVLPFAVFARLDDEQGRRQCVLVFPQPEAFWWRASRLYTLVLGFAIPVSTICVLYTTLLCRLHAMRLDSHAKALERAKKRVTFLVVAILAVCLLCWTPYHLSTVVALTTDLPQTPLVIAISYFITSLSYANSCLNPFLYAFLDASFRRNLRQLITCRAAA
CHO parental Ca = counter-screen for OX1R antagonists: effect in parental CHO cells. parental CHO-K1, ATP-induced calcium, Fluo-8 fluorescence. inhibition, % at 5.6 µM. 330,000 compounds, 0.63% hits. AID 463079;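 active = inhibition above that plate's mean sample inhibition plus 3 SD, cut at about 26% in these data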;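 also: 0% = ATP-challenged DMSO wells and 100% = DMSO wells without ATP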
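Material: parental CHO cells / Compound: single nominal dose of 5.6 µM per compound / Signal: Fluo-8 fluorescence / Replicates: singlicate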
OX1R antag-1 = human HCRTR1 antagonism; O43613; CHO/OX1R cells, Fluo-8 calcium fluorescence, orexin A; inhibition, % at 5 µM; 330,000 compounds, 0.43% hits; AID 434989;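 active = inhibition above its plate's threshold, mean inhibition of all tested compounds on the plate plus 3 SD, cut at about 37% in these data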;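 also: 0% = orexin A challenge wells and 100% = SB-334867-A antagonist wells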
Target sequence (O43613 whole entry, looked up): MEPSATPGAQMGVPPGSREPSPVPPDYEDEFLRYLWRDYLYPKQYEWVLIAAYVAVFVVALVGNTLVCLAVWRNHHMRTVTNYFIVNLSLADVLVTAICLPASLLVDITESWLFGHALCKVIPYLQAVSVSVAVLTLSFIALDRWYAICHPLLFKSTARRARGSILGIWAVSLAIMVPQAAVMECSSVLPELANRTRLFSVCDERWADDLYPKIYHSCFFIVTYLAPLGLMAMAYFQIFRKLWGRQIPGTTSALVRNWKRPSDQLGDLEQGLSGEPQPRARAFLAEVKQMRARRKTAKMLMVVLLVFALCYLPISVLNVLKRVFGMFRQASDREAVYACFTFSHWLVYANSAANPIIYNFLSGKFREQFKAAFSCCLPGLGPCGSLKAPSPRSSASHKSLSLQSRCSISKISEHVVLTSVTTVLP
TAAR1 agonist = agonists of human TAAR1. CHO RD-HGA16 TAAR1, Fluo-8 calcium fluorescence; vehicle wells 0%, saturating PEA agonist 100%. activation, % at 3 µM. 360,000 compounds, 0.99% hits. AID 624467;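 active = activation above the mean activation of all test compounds in the run plus 3 SD, cut at about 38% in these data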
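System: CHO-derived RD-HGA16 cells with stable Gα16 and human TAAR1 / Times: 17-24 h plating, Fluo-8 75 min 37 °C, 30 min RT / Technique: calcium-sensitive Fluo-8 signal, excitation 470-495, emission 515-575 nm / Measure: % activation relative to PEA EC100 response / Benchmarks: DMSO and PEA EC100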
OX1R antag-2 = antagonists of human orexin 1 receptor (OX1R); O43613; OX1R-expressing cells, FRET antagonist read-out; inhibition, % at 6.6 µM; 330,000 compounds, 1.8% hits; in the data active = inhibition mostly above about 38%, no sharp cut-off; inactive = mostly below about 40%;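 also: 0% = agonist challenge alone and 100% = reference antagonist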
TAAR1 ag confirm = human TAAR1 agonism, confirmed; 2,400 compounds, 82% hits; activation, % at 3 µM; shares compounds with TAAR1 agonist; CHO RD-HGA16 TAAR1, Fluo-8 calcium fluorescence; scaled: DMSO 0%, maximal phenethylamine 100%;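 active = activation above a cutoff set at the run's mean compound activation plus 3 SD, cut at about 39% in these data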
Ga16 nonsel ag = nonselective agonism, TAAR1 counter-screen; shares compounds with TAAR1 agonist; CHO-Ga16 parental, Fluo-8 calcium fluorescence; normalized to maximal ATP response, DMSO zero; activation, % at 3 µM; 2,400 compounds, 50% hits; AID 651787;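 active = activation above the run cutoff, the mean activation over all tested wells plus 3 SD, cut at about 12% in these data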;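 also: 0% = DMSO wells and 100% = maximal ATP response on the peak over basal ratio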
TAAR1 desensitize = human TAAR1 agonist that also desensitizes the receptor | shares compounds with TAAR1 agonist | CHO RD-HGA16 hTAAR1, Fluo-8 calcium, beta-PEA response inhibition | inhibition, % at 3 µM | 2,400 compounds, 46% hits | AID 651951;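 active = inhibition above the run cutoff, the mean inhibition of all test compounds plus 3 SD, cut at about 49% in these data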;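 also: beta-PEA stimulus applied at its EC80; loss of beta-PEA calcium signal after compound pretreatment read as receptor desensitization; 0% = DMSO with beta-PEA at EC80 and 100% = DMSO alone without agonist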
Ga16 nonsel ant = counter-screen for TAAR1 agonists: nonselective Ga16 antagonists. shares compounds with TAAR1 agonist. CHO-Ga16 ATP-induced calcium, Fluo-8 fluorescence. inhibition, % at 3 µM. 2,400 compounds, 39% hits. AID 651952;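 active = inhibition above the plate's mean compound inhibition plus 3 SD, computed per plate, cut at about 22% in these data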;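 also: 0% = EC80 ATP with DMSO and 100% = DMSO wells without ATP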
* hit, by the source's call; x = not tested or not shown. Hits are enriched below; roughly 4.6% of the tested compounds scored in any of these assays.

SMILES	TAAR1 antagonist	GPR7 antagonist	CHO parental Ca	OX1R antag-1	TAAR1 agonist	OX1R antag-2	TAAR1 ag confirm	Ga16 nonsel ag	TAAR1 desensitize	Ga16 nonsel ant
CCC(C)[C@H](NC(=O)Nc1ccc(Oc2ccccc2)cc1)C(=O)O (some centres undefined)	-2.4	-7.4	-11.2	-13.9	6.5	15.3	x	x	x	x
O=C(N/N=C/c1ccc(OCc2ccccc2)cc1)c1cc[n+](Cc2ccccc2)cc1	-9.3	-11.2	-0.8	-1.0	5.4	20.4	x	x	x	x
CSCCC(NC(N)=O)C(=O)NCc1ccccc1Cl (centres undefined)	-5.1	-6.6	-6.5	-29.7	11.8	24.7	x	x	x	x
Cc1ccsc1/C=N\Nc1cn[nH]c(=O)c1Cl	54.0*	-11.1	-4.9	5.0	73.5*	23.4	87.4*	-0.2	77.4*	1.9
CCCOC(=O)Cn1c(=O)c2cc3c(=O)n(CC(=O)OCCC)c(=O)c3cc2c1=O	11.6	-3.2	x	x	52.8*	x	5.7	2.9	-4.8	6.0
COc1ccc(OC)c(NC(=O)CCNS(=O)(=O)c2cccc3nsnc23)c1	-10.6	-5.4	-6.2	-24.9	9.4	45.7	x	x	x	x
COc1ccc(CCC(C)NCCc2ccc(Cl)cc2Cl)cc1 (centres undefined)	35.8	12.3	-0.4	-17.7	48.3*	7.1	47.7*	21.9*	43.5	23.9*
Cc1cc(C)n2nc(CC(=O)NCc3ccccc3Cl)nc2n1	-7.8	-8.2	-2.3	-0.3	1.9	-10.6	x	x	x	x
COC(=O)[C@@]12C[C@@H](CC(=O)NCc3cccs3)C(=O)N(Cc3ccco3)C1=CCC(C)(C)C2	-19.7	x	x	x	1.3	x	x	x	x	x
COc1cc(NC(=O)c2ccc(Cl)cc2)c(Cl)cc1NC(=O)c1cccnc1	-21.0	-16.4	-5.1	-26.4	1.3	24.1	x	x	x	x
CC(C)[C@H](NC(=O)C1CC1)C(=O)N1CCC[C@H]1C(=O)NCCc1ccccc1Cl	69.0*	x	x	x	61.9*	x	92.4*	2.4	89.9*	-2.2
CCCN1C(=O)c2cccc3c(N4CCCCC4)ccc(c23)C1=O	-11.1	10.6	-5.0	3.9	19.4	6.9	x	x	x	x
O=C(NCCc1c[nH]c2ccccc12)/C(=C\c1cccnc1)NC(=O)c1ccco1	7.9	1.8	-8.7	-6.2	4.2	13.8	x	x	x	x
O=C1CCCN1CC1CCN(Cc2nc(CC3CC3)no2)CC1	-16.8	-4.1	-1.1	-2.9	-0.2	6.1	x	x	x	x
O=c1c2ccccc2sn1-c1ccccc1	50.4*	-3.5	48.2*	20.3	54.5*	46.5	38.1*	27.1*	28.9	32.0*
Cn1c(CNC(=O)C2CCCCC2)cc2cc(Cl)ccc21	70.1*	0.7	0.0	-17.1	64.7*	17.9	13.9	8.5	8.6	8.4
Nc1c(NCCC2=CCCCC2)c(=O)[nH]c(=O)n1Cc1ccccc1	-12.6	-8.2	-17.5	-34.1	55.5*	10.8	67.9*	1.6	27.6	7.5
CCOc1ccc(CCNC(=O)CN(C)S(=O)(=O)c2cccc3nsnc23)cc1OCC	-0.1	-9.0	-25.2	-20.3	8.5	24.6	x	x	x	x
CCC(C)C(NC(=O)OC(C)(C)C)C(=O)NC(CC(C)C)C(N)=O (centres undefined)	-28.1	-7.6	-3.1	-10.7	5.8	29.9	x	x	x	x
Cc1cccc(NS(=O)(=O)c2ccc(C3CCCCC3)cc2)c1	55.2*	-10.1	47.9*	51.1*	58.8*	0.1	37.5*	8.1	48.0	36.9*
CC(C)[C@]1(c2ccc(Cl)cc2)ON(c2ccccc2C(F)(F)F)C1=O	x	x	-15.3	-27.4	x	10.9	x	x	x	x
CN(C)C(CNC(=O)CSc1nc2sc3c(c2c(=O)n1C)CCC3)c1ccccc1 (centres undefined)	-25.5	x	3.5	-22.8	7.1	13.7	x	x	x	x
C=CCC[C@H](Cc1ccc(F)cc1)C(=O)OC[C@H](Cc1c[nH]c2ccccc12)NC(=O)[C@@H](CC=C)CC(=O)NCCO	74.5*	x	5.0	23.1	64.6*	6.4	37.4	25.0*	68.8*	52.8*
N#CC1(Nc2cccc(Br)c2)C(=O)Nc2ccccc21 (centres undefined)	25.9	-1.1	-7.2	-8.2	83.3*	13.4	54.4*	32.3*	51.9*	41.7*
OC(c1cc(C(F)(F)F)nc2c(C(F)(F)F)cccc12)C1CCCCN1 (centres undefined)	50.2*	x	4.0	-4.9	67.2*	0.7	67.5*	43.6*	60.4*	53.8*
SMILES	TAAR1 antagonist	GPR7 antagonist	CHO parental Ca	OX1R antag-1	TAAR1 agonist	OX1R antag-2	TAAR1 ag confirm	Ga16 nonsel ag	TAAR1 desensitize	Ga16 nonsel ant
O=S(=O)(NCCc1ccccc1)c1ccc(F)cc1	64.2*	-6.0	-19.8	-18.3	72.9*	1.7	85.9*	-0.8	79.5*	9.6
CC(Cc1cccs1)NC(=O)Nc1ccc(F)cc1 (centres undefined)	-3.1	-1.9	1.4	-1.6	48.7*	23.9	81.7*	2.5	21.1	1.5
O=C(CSc1nnc(CNc2ccccc2)o1)N1CCc2ccccc21	75.0*	-15.8	12.5	2.1	74.1*	19.8	9.5	9.2	13.7	13.3
Cc1ccc(/C=N\Nc2cn[nH]c(=O)c2Cl)cc1	-2.3	-11.0	-13.7	-6.5	40.8*	5.5	62.2*	0.0	24.0	9.0
CCOc1ccc(C=NCC(O)c2ccccc2)cc1 (centres undefined)	75.8*	-0.3	-7.7	-3.8	93.7*	4.9	105.7*	1.1	88.4*	-0.5
Cc1ccc2[nH]c(=O)c(CN(Cc3cccs3)C(=S)NCc3ccco3)cc2c1	30.8	2.4	-5.4	-18.8	1.3	11.0	x	x	x	x
CN1C(C(=O)NCCc2cccs2)CC2Cn3c(nc4cc5ccccc5cc43)C21 (centres undefined)	51.1*	x	-10.9	-13.7	77.5*	30.2	91.6*	14.7*	83.1*	11.4
CCOC(=O)C1=C(c2ccccc2)NC(=O)NC1c1cccc(OC)c1OC (centres undefined)	-7.8	x	-8.7	-14.9	0.1	21.0	x	x	x	x
CC1=C(C(=O)N(C)C)CC(CC(=O)NCCc2ccccn2)C(=O)N1CCCN1CCCC1=O (centres undefined)	-8.7	x	x	x	49.2*	x	43.5*	-0.5	6.0	9.9
CSCC[C@H](NC(=O)COc1ccc(Cl)cc1)C(=O)N1CCC2(CC1)NCCc1[nH]cnc12	2.6	-3.2	-20.4	-12.4	52.0*	-3.9	0.9	0.1	-3.8	-4.6
COc1ccccc1NC(=O)CCc1nc2sc3c(c2c(=O)[nH]1)CCCC3	-18.8	x	-19.5	-30.1	3.9	27.0	x	x	x	x
NC(=O)c1cc(Cl)ccc1OCC(=O)N1CCCc2ccccc21	16.8	-5.9	-5.5	-12.2	6.3	16.1	x	x	x	x
